# TRAIL sens C8 – sensitizes caspase-8 expressing cells to TRAIL | inhibition (viability loss, TRAIL sensitization), % at 10 µM | NB7+C8 cells + TRAIL, ATPlite viability luminescence | actives 1% (n = 360,000) | AID 624354;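 active = compounds causing at least 50% loss of cell viability in the single-dose screen, relative to plate controls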
# Platelet DG rel – modulates dense granule release in human platelets | human platelet-rich plasma, SFLLRN dense granule ATP release, luminescence | actives 0.22% (n = 300,000) | inhibition, %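 (compounds screened at 7.5 µM in platelet-rich plasma)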;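 active = mean replicate score, as percent of positive control, at or above 50; inconclusive = mean below 50 but at least one replicate at or above 50; inactive = mean and every replicate below 50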
# FLuc inh counter – Photinus pyralis luciferase inhibition counter-screen; inhibition, % at 10 µM; P08659; ATPLite firefly luciferase biochemical luminescence, 10 min; AID 1006; actives 1.5% (n = 200,000);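 active = inhibition above about 50% when tested at 10 µM, limit read from the data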
# Target sequence (P08659 whole entry, looked up): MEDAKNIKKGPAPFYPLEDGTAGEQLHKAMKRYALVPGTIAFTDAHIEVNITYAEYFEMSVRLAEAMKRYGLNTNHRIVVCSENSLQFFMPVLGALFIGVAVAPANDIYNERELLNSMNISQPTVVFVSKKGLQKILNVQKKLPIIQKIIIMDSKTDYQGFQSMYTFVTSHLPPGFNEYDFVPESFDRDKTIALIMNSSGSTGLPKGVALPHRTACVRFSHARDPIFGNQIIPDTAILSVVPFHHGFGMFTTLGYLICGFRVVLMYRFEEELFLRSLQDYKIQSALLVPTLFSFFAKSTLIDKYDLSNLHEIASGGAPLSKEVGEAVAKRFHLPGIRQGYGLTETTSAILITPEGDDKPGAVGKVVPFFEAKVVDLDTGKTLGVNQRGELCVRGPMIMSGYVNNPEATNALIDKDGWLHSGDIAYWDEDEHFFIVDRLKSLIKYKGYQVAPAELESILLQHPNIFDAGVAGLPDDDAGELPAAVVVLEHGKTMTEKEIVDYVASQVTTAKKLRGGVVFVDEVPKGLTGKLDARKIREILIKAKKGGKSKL
# FLuc act counter – affects firefly luciferase, flagging false hits in luciferase stimulation screens. P08659. ATPlite luciferase biochemical, luminescence, 10 min; 0 = ATP-free wells, 1 = DMSO control. activation factor at 10 µM. 200,000 tested, under 10 active. AID 1027;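 active = luciferase activation factor, scaled between plate controls, of at least 2 with compound at 10 µM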
#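 Material: Luciferase/luciferin reagent mix; Doses: test compounds dosed from 2 mM stocks in 100% DMSO; Schedule: 10 min incubation after luciferase reagent addition, room temperature; Measured by: luminescence from luciferase reaction; Read-out: luminescence gain marking luciferase activators.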
# PPC-1+TRAIL kill – kills PPC-1 cancer cells in the presence of TRAIL. PPC-1 cells + TRAIL, ATPLite viability luminescence. cell killing (% activity), % at 4 µM or 5 µM. actives 0.41% (n = 220,000). AID 1443;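 active = cell killing above 50% in the first pass at 4 µM, then a duplicate retest at 5 µM averaging 50% or more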
# A number is an active result; - = inactive; ? = inconclusive; . = no result given. In the library only some 1.6% were active in any assay of this set; here they are far more common.
SMILES,TRAIL sens C8,Platelet DG rel,FLuc inh counter,FLuc act counter,PPC-1+TRAIL kill
C(=C\c1ccccc1)/CN1CCN(C(c2cc3ccccc3o2)c2nnnn2-c2ccc3c(c2)OCCO3)CC1 (stereo not drawn),-,.,.,.,.
COc1ccc(C2NN=C(c3ccc(C)cc3)S2)cc1OC (stereo not drawn),59,-,79,-,-
Cc1nn(-c2ccccc2)c(C)c1-c1cc(C(=O)N/N=C/c2ccc(O)cc2)[nH]n1,49.6,-,.,.,-
C=CC(=O)Nc1ccc(Nc2nc(NC3CCC(N(C)C)CC3)nc3c2ncn3C(C)C)cc1 (stereo not drawn),72.9,.,.,.,.
CCOC1OC2C(CO)OC(n3cnc4c(N)ncnc43)C2O1 (stereo not drawn),-,74,-,-,-
C/C(=N\NC(=O)c1cc(C)nc2ccccc12)c1ccccn1,-,.,.,.,.
Nc1ccc2c(c1)C/C(=C/c1ccco1)C2=O,-,-,87,-,-
Cc1cccc(N/C=C/C(=O)c2ccc(Cl)cc2)c1,-,-,.,.,.
Oc1ccccc1C1Nc2cccc3cccc(c23)N1,-,-,64,-,-
O=C1Cc2ccccc2C(=O)N1,-,.,.,.,.
CNc1nnc(-c2ccc(N(C)C)cc2)s1,72.6,.,91.5,-,60.3
O=C(NC(=S)Nc1ccc(N2CCOCC2)c(Cl)c1)c1cccs1,-,-,-,-,-
Cc1cc(C)cc(NC(=O)c2cc(C)n(Cc3cccs3)c2C)c1,51,-,.,.,-
C/C(=N\NC(=O)c1ccccn1)c1ccc(Cl)cc1,61,-,.,.,-
c1ccc(CNc2c3ccccc3nc3ccccc23)cc1,-,-,.,.,.
COc1ccc(-c2cn3ccc4ccccc4c3n2)cc1,-,-,68,-,-
COc1ccc(-n2ncc3c(NCC(C)C)ncnc32)cc1,-,-,71,-,-
O=C(Nc1ccccc1)OCc1cc(-c2ccccc2Cl)on1,-,52,-,-,-
Oc1cccnc1Sc1cccc(C(F)(F)F)c1,-,-,.,.,.
CC(C)C(=O)N1CCN(c2ccc(NC(=O)c3ccc([N+](=O)[O-])o3)cc2)CC1,-,-,-,-,-
Cc1cccc(NC2=NC(C)(C)N=C(N)N2)c1,71.3,-,-,-,-
COc1ccc2oc(-c3ccc(NC(=O)c4ccc(N5CCOCC5)c([N+](=O)[O-])c4)cc3)nc2c1,50.4,-,-,-,-
Cc1cccn2c(=O)c3cc(C(=O)NCCc4ccccc4)c(=N)n(Cc4ccco4)c3nc12,60.1,-,.,.,.
O=c1ccc2ccccc2c2ccccc12,-,.,.,.,.
O=C(N/N=C/c1ccc2c(c1)OCO2)c1cc(-c2ccc(F)cc2)nc2ccccc12,-,-,-,-,-
SMILES,TRAIL sens C8,Platelet DG rel,FLuc inh counter,FLuc act counter,PPC-1+TRAIL kill
CCC(C)c1ccc(O)c(NC(=S)NC(=O)c2cccs2)c1 (stereo not drawn),58,.,.,.,.
O=C(C[C@H]1CC[C@@H]2[C@H](COC[C@H](O)CN2Cc2cccc(C(F)(F)F)c2)O1)NCCc1ccccc1,-,.,.,.,.
COc1cccc(C(O)c2nc(-c3ccc(Cl)cc3)cs2)c1 (stereo not drawn),-,.,.,.,.
Oc1ccc(C=Nc2ccc3ncccc3c2)c(O)c1,.,-,-,-,-
COCC(=O)N[C@H]1CC[C@@H](CC(=O)OC)O[C@@H]1CO,-,.,.,.,.
CCc1c(C)[nH]n(-c2nc(-c3ccccc3)cs2)c1=O,-,-,-,-,-
Cc1nn(-c2ccccn2)c2c1-c1nc(N)ncc1CC2,-,-,61,-,-
Cc1nn(-c2ccccc2)c(N)c1N=Nc1ccccc1,-,-,-,-,-
CC1(C(=O)NS(=O)(=O)c2ccccc2Cl)CCN1C(=O)CCc1ccccc1 (stereo not drawn),-,.,.,.,.
CN(Cc1ccccc1)C(=O)C(=O)c1ccccc1,-,.,.,.,.
Cc1c(C(=O)N2CCCC2)sc(NC(=O)c2ccc(Cl)cc2)c1C#N,-,58.2,-,-,-
CCOc1ccc(-c2nnc(-c3cccs3)o2)cc1OCC,-,-,-,-,-
CCC(C(=O)NC1CCCCC1)n1c(SCc2cccc(C)c2)nc2ccncc21 (stereo not drawn),-,-,68.5,-,-
COCCNC(=O)C1CCCN(Cc2ccccc2-c2ccccc2)CC1 (stereo not drawn),-,.,.,.,.
CC(=O)Nc1ccc(CN2C(=O)C(C)(C)ON=C2c2ccc(C(F)(F)F)cc2)cc1,-,.,.,.,.
O=C(Nc1ccccn1)C(c1ccccc1)c1ccccc1,-,.,.,.,.
O=c1c2c(nc3cc(-c4ccc(Br)cc4)[nH]n13)CCCC2,-,-,57.8,-,.
CC1CCN(c2nc3ccc(C(=O)O)cc3s2)CC1,-,-,58.0,-,-
CCCC1NC(=O)c2cc3ccccc3cc2-n2c1nc1cc(F)ccc1c2=O (stereo not drawn),-,.,.,.,.
CC(=O)c1ccc(N=Nc2ccc(C)cc2)cc1,-,-,52,-,-
CCOc1ccc(N=Cc2ccc([N+](=O)[O-])cc2)c(O)c1,-,.,.,.,.
C=CCn1c(C)cc(C2=NNC(=NC(C)(C)C)SC2)c1C,70,-,90,-,-
COc1ccc(NC(=O)CSc2ncccc2C(=O)OC(C)C)cc1OC,-,-,-,-,-
COC(=O)c1cn(CC(C)n2c(=O)c3ccccc3n2Cc2cc(C(C)C)no2)nn1 (stereo not drawn),-,.,.,.,.
Cc1cccn2cc(-c3ccccc3)nc12,-,-,69,-,-
SMILES,TRAIL sens C8,Platelet DG rel,FLuc inh counter,FLuc act counter,PPC-1+TRAIL kill
Cc1cc(O)c(/C=N/Nc2ccccc2)c(=O)o1,-,-,51.4,-,-
Nc1nc(=S)c2ncn(C3OC(CO)C(O)C3O)c2[nH]1 (stereo not drawn),56.0,-,.,.,-
O=C(CSc1nnc(-c2ccncc2)o1)Nc1cc(F)ccc1F,-,.,.,.,.
O=C(O)c1cc(OCc2ccccc2)cc(OCc2ccccc2)c1,-,-,.,.,.
O=C1CCC(=O)N1c1nc2nc(-c3ccccc3)cc(=O)n2[nH]1,-,-,-,-,-
CC(C)c1ccc(NC(=O)C(=O)C2C(=O)Nc3ccccc32)cc1 (stereo not drawn),-,-,52,-,-
Cn1cc(/C=C/C(=O)c2ccccc2)c2ccccc21,60,-,.,.,-
COC(=O)c1ccc(NC(=O)C(=O)c2cccn2C)cc1,62,73,84,-,-
O=C(c1cc2c(c(-c3cccc(-c4ccncc4)c3)n1)[C@@H](CCO)N(C(=O)c1ccc3c(c1)OCO3)C2)N1CCOCC1,-,.,.,.,.
O=C(Nc1nc2cc3c(cc2s1)OCCO3)c1cccs1,63.3,-,.,.,-
Cc1cccc(NC(=S)N/N=C/c2ccc([N+](=O)[O-])s2)c1,48,.,-,-,-
CCN1CCN(Cc2ccc(NC(=O)Nc3ccccc3Cl)cc2)CC1,-,-,66,-,-
COC(=O)c1nn(-c2ccc3c(c2)OCO3)cc1O,-,-,-,-,-
Cc1ccsc1CNC(=O)C1(C)CCN1C(C)C (stereo not drawn),-,.,.,.,.
